Data: ChEMBL document CHEMBL3632470, “Antimalarial and Antiproliferative Cassane Diterpenes of Caesalpinia sappan” (J Nat Prod, 2015)

Legend:
HT-29 = experiment: Cytotoxicity against human HT-29 cells after 48 hrs by MTT assay; type: functional, cell-based; conditions: HT-29, 48 h
Method in brief: (§1)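 Cells grown in DMEM with 10% FBS, seeded at 6 × 10^4 cells/mL per well. Compounds in DMSO added at five concentrations, each in triplicate. Incubated 48 h at 37 °C in 5% CO2, then MTT (4 mg/mL) for another 4 h. Cells lysed in DMSO, absorbance read at 570 nm. At least three independent experiments.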

KB = experiment: Cytotoxicity against human KB cells after 48 hrs by MTT assay; type: functional, cell-based; method in brief: as §1
Plasmodium falciparum = experiment: Antimalarial activity against chloroquine-resistant Plasmodium falciparum K1 by microculture radioisotope technique; type: functional, organism-based
Method in brief: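 Microculture radioisotope technique on P. falciparum K1 (multidrug-resistant strain), parasites kept in continuous culture. Three replications per experiment. IC50 reported as mean ± SD of triplicate experiments.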

SMILES	IC50 (HT-29) [µM]	IC50 (KB) [µM]	IC50 (Plasmodium falciparum) [µM]
COc1cccc2c1C(=O)c1c(O)c3c(c(O)c1C2=O)C[C@@](O)(C(=O)CO)C[C@@H]3O[C@H]1C[C@H](N)[C@H](O)[C@H](C)O1 [DOXORUBICIN]	0.68	1.4	–
CCO[C@@H]1OC(OC)C2(C(=O)OC)CCCC13[C@H]1C[C@@]4(OCC)OC(=O)C=C4[C@H](C)[C@@H]1CC[C@@H]23 (stereo not given in full)	–	–	34.8
COC(=O)[C@]1(C)CCC[C@@]2(CO)C1CC[C@H]1[C@@H](C)C3=CC(=O)O[C@]3(O)C[C@@H]12 (stereo not given in full)	–	–	2.5
COC(=O)C12CCCC3([C@H](O)OC1)[C@H]1C[C@@]4(O)OC(=O)C=C4[C@H](C)[C@@H]1CC[C@@H]23 (stereo not given in full)	–	–	0.78
CCO[C@@]12C[C@H]3[C@@H](CCC4[C@](C)(C(=O)OC)CCC[C@@]43C=O)[C@@H](C)C1=CC(=O)O2 (stereo not given in full)	–	7.4	29.7
CCO[C@@]12C[C@H]3[C@@H](CC[C@H]4C5(C(=O)OC)CCCC34C(OC)OC5)[C@@H](C)C1=CC(=O)O2 (stereo not given in full)	–	–	15.7
COC(=O)C12CCCC3(C(OC)OC1O)[C@H]1C[C@@]4(O)OC(=O)C=C4[C@H](C)[C@@H]1CC[C@@H]23 (stereo not given in full)	–	–	0.52
CCO[C@@]12C[C@H]3[C@@H](CC[C@H]4C5(C(=O)OC)CCCC34C(OC)O[C@@H]5OC)[C@@H](C)C1=CC(=O)O2 (stereo not given in full)	–	–	28.4
CCO[C@@]12C[C@H]3[C@@H](CCC4[C@](C)(C(=O)OC)CCC[C@@]43C(=O)O)[C@@H](C)C1=CC(=O)O2 (stereo not given in full)	–	–	41.2
CCO[C@H]1OC(OC)C23CCCC1(C(=O)OC)[C@@H]2CC[C@H]1[C@@H](C)C2=CC(=O)O[C@]2(OCC)C[C@@H]13 (stereo not given in full)	–	–	32.1
CCO[C@@]12C[C@H]3[C@@H](CC[C@H]4C5(C(=O)OC)CCCC34[C@H](O)OC5)[C@@H](C)C1=CC(=O)O2 (stereo not given in full)	–	–	7.4
CCO[C@@]12C[C@H]3[C@@H](CCC4C(C(=O)OC)(C(=O)OC)CCC[C@@]43C=O)[C@@H](C)C1=CC(=O)O2 (stereo not given in full)	–	–	38.9
CCOC1OCC2(C(=O)OC)CCCC13[C@H]1C[C@@]4(OC)OC(=O)C=C4[C@H](C)[C@@H]1CC[C@@H]23 (stereo not given in full)	–	–	19.2
